Bioassay records (PubChem BioAssay)
Compounds with a hit are over-represented: about 3.5% of the library has one in this group of screens.
MrgX1 PAM: human MrgX1 positive allosteric modulation, primary screen; Q96LB2; MrgX1-HEK293, Fluo-4 calcium flux, FDSS; hits give high values; B-score at 10 µM; 310,000 compounds, 0.63% hits; AID 588675;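 active = plate-corrected calcium response at least 3 library SD above typical, normal starting fluorescence, not activating the receptor alone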;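 also: compound read alongside a low EC10 to EC30 dose of BAM8-22 agonist; peak minus trough fluorescence over baseline measured at the second addition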
Target sequence (Q96LB2 whole entry, looked up): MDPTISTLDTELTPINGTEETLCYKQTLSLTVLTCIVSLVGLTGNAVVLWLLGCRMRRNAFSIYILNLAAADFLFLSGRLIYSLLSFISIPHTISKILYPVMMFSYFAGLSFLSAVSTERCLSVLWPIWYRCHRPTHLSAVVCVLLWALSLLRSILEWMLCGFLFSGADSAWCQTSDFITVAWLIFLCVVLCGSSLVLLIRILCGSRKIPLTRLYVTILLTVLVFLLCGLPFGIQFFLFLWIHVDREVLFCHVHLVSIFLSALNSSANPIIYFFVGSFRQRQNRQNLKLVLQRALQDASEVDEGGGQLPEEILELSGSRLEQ
RGS4 act: RGS4 potentiation or activation | HEK293 M3R/inducible RGS4, carbachol calcium flux Fluo4; hits give low values | 310,000 compounds, 0.92% hits | AID 463111 | B-score at 10 µM;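 active = B-score of the integrated calcium signal more than 4 SD below the library mean, with starting fluorescence not abnormally high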;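 also: negative B-score means reduced calcium response which marks RGS4 activation or potentiation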
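test system = HEK293 cells with stable M3R and inducible RGS4 | schedule = recording 10 s baseline at 1 Hz, 100 s post-agonist | technique = Fluo4-AM (2 µM) calcium-flux fluorescence, kinetic read | measure = Agonist-evoked peak-minus-minimum fluorescence over baseline, integrated ratio, B score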
MrgX1 agonist: activates human MrgX1 receptor signaling; Q96LB2; MrgX1-HEK293 cells, Fluo-4 calcium fluorescence, agonist mode; hits give high values; B-score at 10 µM; 310,000 compounds, 0.44% hits;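 active = calcium response B-score plate-corrected fluorescence ratio at least 3 library SD, with starting fluorescence B-score inside 5 SD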
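Assay system: MrgX1-expressing HEK293 cells / Amount: fifteen thousand cells per well / Doses: test compound in the initial addition of three / Timing: cells plated overnight, dye loaded 0.5 h 37 °C, 0.5 h room temperature / Technique: kinetic calcium dye fluorescence, Fluo-4 NW / Control set: positive and negative controls per plate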
MrgX1 antag: antagonists of human MrgX1 receptor; MRGX1-HEK293 calcium flux, Fluo-4, BAM8-22 antagonism; hits give low values; B-score at 10 µM; 310,000 compounds, 1.3% hits; AID 588676;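 active = calcium-response B-score plate-corrected more than 3 library SD below zero, starting fluorescence within 5 deviations, no agonist response on first addition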;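 also: peak minus trough fluorescence over baseline after final BAM8-22 challenge near maximal dose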
RGS4 block: inhibitors of human RGS4; HEK293 M3R/RGS4 inducible, Fluo-4 calcium flux; hits give high values; triggered by carbachol at its EC20; B-score at 10 µM; 310,000 compounds, 0.45% hits;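 active = B-score, a plate-corrected calcium signal, over three deviations above library mean, with baseline fluorescence within five deviations of library mean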;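 also: RGS4 expression induced by doxycycline in cells with stable M3 receptor; B-score is computed from the integrated fluorescence ratio over baseline after carbachol; higher B-score means a larger calcium signal and so more RGS4 inhibition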
Target sequence (P49798 whole entry, looked up): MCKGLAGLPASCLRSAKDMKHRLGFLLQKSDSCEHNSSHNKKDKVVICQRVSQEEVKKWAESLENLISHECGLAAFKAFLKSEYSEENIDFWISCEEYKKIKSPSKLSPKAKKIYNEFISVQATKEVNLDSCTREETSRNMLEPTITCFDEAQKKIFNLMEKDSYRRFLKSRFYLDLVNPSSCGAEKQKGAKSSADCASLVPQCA
MrgX1 ant reconf: confirmation of human MrgX1 receptor antagonists; shares compounds with MrgX1 antag; remaining BAM8-22 calcium response % of control (hits give low values), % at 10 µM; AID 602420; 2,300 compounds, 19% hits; MrgX1-HEK293, BAM8-22 calcium flux, Fluo-4; hits give low values;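 active = remaining agonist calcium response no higher than 100% minus 3 SD of agonist-only control wells, with starting fluorescence near control levels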;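 also: agonist BAM8-22 given at a near maximal EC90 to ECmax level; peak minus minimum fluorescence divided by baseline after agonist addition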
HEK293 Ca flux: counter-screen for MrgX1 antagonists: effect in parental HEK293 cells. shares compounds with MrgX1 antag. Fluo-4 calcium fluorescence, FDSS. fluorescence ratio F(max-min)/F0 at 10 µM. 4,000 compounds, 2% hits. AID 624111;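 active = duplicate-averaged calcium fluorescence ratio at least three times the standard deviation of buffer wells, a nonspecific response in parental cells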
HEK293 Ca counter: counter-screen for MrgX1 allosteric activators: effect in parental HEK293 cells | shares compounds with MrgX1 antag | parental HEK293 calcium flux, Fluo-4 fluorescence ratio; hits give high values | fluorescence ratio F(max-min)/F0 at 10 µM | 4,000 compounds, 0.4% hits | AID 624114;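 active = calcium fluorescence ratio, averaged over duplicates, at least 3 SD of the buffer-well ratio, meaning a nonspecific response in receptor-free cells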;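 also: untransfected parental HEK293 lacking MrgX1 used as counterscreen for MrgX1 allosteric activators; fluorescence change taken during the second addition on a kinetic imager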
HEK293 Ca cntr2: MrgX1 activator counter-screen hit in parental HEK293 cells; shares compounds with MrgX1 antag; 4,000 compounds, 8.7% hits; Fluo-4 calcium fluorescence (FDSS); hits give high values; fluorescence ratio F(max-min)/F0 at 10 µM;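 active = calcium fluorescence ratio at least three times the spread of buffer wells, meaning a non-specific response in parental cells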
Starred values were filed as active, the others as inactive; i = inactive; x = not tested or not shown.

SMILES	MrgX1 PAM	RGS4 act	MrgX1 agonist	MrgX1 antag	RGS4 block	MrgX1 ant reconf	HEK293 Ca flux	HEK293 Ca counter	HEK293 Ca cntr2
O=C(NCc1ccccc1Cl)C1CCC(=O)N(CC2CCCCC2)C1 (stereo not given)	i	i	i	i	i	x	x	x	x
O=C(O)Cn1nnnc1-c1ccc(F)cc1	i	i	i	-5.6*	i	i	i	i	i
COc1ccc(S(=O)(=O)n2nc(-c3cc(OC)c(OC)c(OC)c3)cc2N)cc1OC	i	x	i	i	x	x	x	x	x
Cc1cc(NC(=O)C2CC(=O)N(c3ccccc3)C2)no1 (stereo not given)	i	i	i	-4.6*	i	85%*	i	i	i
Cc1nc2c(cc1C#N)C(=O)c1ccccc1-2	i	i	i	i	i	x	x	x	x
c1ccc(CSc2nnc(-c3cccs3)n2Cc2ccco2)cc1	i	i	i	-5.8*	i	83%*	i	i	i
CCC(Sc1ncccc1C(=O)O)C(=O)N1CCOCC1 (stereo not given)	i	i	i	-6.8*	i	80%*	i	i	i
Cc1onc(-c2c(Cl)cccc2Cl)c1C(=O)N1CCOCC1	i	i	i	i	i	x	x	x	x
C/C(=N\NC(=O)CN1CCOCC1)C(C)(C)C	i	i	i	i	i	x	x	x	x
C=CCC(O)(CCN1CCCCC1)c1ccccc1 (stereo not given)	i	i	i	i	i	x	x	x	x
Cc1nc2ccc(NC(=O)COc3ccccc3F)cc2s1	i	i	i	-5.8*	i	80%*	i	i	i
Cc1ccc(Cl)cc1NC(=O)c1cccc(OC(F)F)c1	i	i	i	-4.7*	i	i	i	i	i
Cc1ccc(Cc2c(C)nc3nc(SCC(=O)NCCCN4CCCCC4)nn3c2C)cc1	i	i	i	i	i	x	x	x	x
Cn1ncc(Cl)c1C(=O)Nc1nc2ccc(Cl)cc2s1	i	i	i	i	i	x	x	x	x
CC(C)N(Cc1nc(-c2ccc(Cl)cc2)no1)Cc1nccn1C	i	i	i	i	i	x	x	x	x
CCC(CC)C(=O)NN(C(=O)c1ccncc1)C1CC(=O)N(c2ccccc2)C1=O (stereo not given)	i	i	i	i	i	x	x	x	x
Cc1cc(N2C(=O)CC(N3CCN(c4ccc(C(=O)c5cccs5)cc4)CC3)C2=O)no1 (stereo not given)	i	i	i	-5*	i	i	i	i	i
COc1cc2cc(CN(CCO)S(=O)(=O)c3ccccc3Cl)c(=O)[nH]c2cc1OC	i	i	i	-7.7*	i	i	i	i	i
Cc1ccc(NCc2ccccc2F)cc1	i	i	i	-5.9*	i	i	i	i	i
Cc1cc(NC(=O)CCCC(=O)O)nc(C)n1	i	i	i	-6.4*	i	i	i	i	i
CCOC(=O)C1CN(S(=O)(=O)c2ccc(C)cc2)c2cc(S(=O)(=O)CC)ccc2O1 (stereo not given)	i	i	i	-4.8*	i	i	i	i	i
Cc1ccc(NS(=O)(=O)c2ccc(N3C(=O)CCC3=O)cc2)cc1	i	i	i	-5.4*	i	i	i	i	i
COc1cccc(/C=C(\C)C(=O)c2c(C)cc(C)[nH]c2=O)c1OC	i	i	i	i	i	x	x	x	x
COc1ccc(C(=O)[C@@H]2CC[C@](C)(C(=O)O)C2(C)C)cc1	i	i	i	i	i	x	x	x	x
Cc1cc2c3nonc3ccc2n1-c1ccccc1	i	i	i	-5.2*	i	84%*	i	i	i
SMILES	MrgX1 PAM	RGS4 act	MrgX1 agonist	MrgX1 antag	RGS4 block	MrgX1 ant reconf	HEK293 Ca flux	HEK293 Ca counter	HEK293 Ca cntr2
CCOC(=O)c1sc(NC(=O)c2ccc(C)o2)nc1C	i	i	i	-8*	i	i	i	i	i
O=S(=O)(Nc1ncn[nH]1)c1ccc2ccccc2c1	i	i	i	i	i	x	x	x	x
Cc1cccnc1CCNC(=O)c1ccc(OC2CCN(Cc3ccccn3)CC2)cc1	i	i	i	-10*	i	i	i	i	i
c1cnc2c(Oc3ncnc4sccc34)cccc2c1	i	i	i	i	i	x	x	x	x
Cc1cccc(NNC(=S)Nc2c(C)cccc2C)c1	i	i	i	i	i	x	x	x	x
Cc1ccc(CNC(=O)c2cc(=O)c3ccc(C)cc3o2)cc1	i	i	i	i	i	x	x	x	x
COc1ccc(-c2nc(C3CCCCC3)c3cc(OC)ccc3n2)cc1	i	i	i	-5*	i	i	i	i	i
COc1ccc(CNc2nc(-c3ccccc3)nn2C(=O)c2cccs2)cc1	i	i	i	-4.9*	i	i	i	i	55*
CCc1ccc(N(CC)C(=O)Cc2c(C(=O)O)n(C)c3ccccc23)cc1	i	i	i	-6.6*	i	i	i	i	i
Cc1ccccc1CSc1nnc(C)c(=O)n1N	i	i	i	i	i	x	x	x	x
CC1Cc2ccccc2N1S(=O)(=O)c1cccc(C(=O)Nc2cccnc2)c1 (stereo not given)	i	i	i	-4.6*	i	i	i	i	i
CN1C(=O)S/C(=C/c2cccnc2)C1=O	i	i	i	i	i	x	x	x	x
CC(=O)N1N=C(c2ccc(C)cc2)OC1c1ccc(Br)cc1 (stereo not given)	i	i	i	i	i	x	x	x	x
O=C(CCNC(=O)C1CCN(S(=O)(=O)c2ccc(F)cc2)CC1)Nc1ccccc1	i	i	i	i	i	x	x	x	x
